Mdm2 ligase inh: MDM2-luciferase reporter signal enhancers, primary screen, MDM2 E3 ligase inhibitor project, cell-based, luminescence, 1536-well; signal enhancement, % at 5 µM; cell-based MDM2 ubiquitination luciferase reporter, 2 h; 0 = plate control, 100 = twice control, blank-subtracted; AID 1230, 2008; 210,000 compounds, 0.11% hits; E3 ubiquitin-protein ligase Mdm2 (Homo sapiens), Q00987;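 active means signal enhancement of 30% or more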;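 further: luminescence tracks abundance of the self-degrading MDM2-luciferase fusion protein; higher signal means inhibition of MDM2 E3 ligase activity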
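System: stable MDM2–luciferase fusion reporter cells / Input: 2000 cells seeded into each well / Schedule: 4 h settle plus 2 h compound, 37 °C / Compound: single-point 5 µM / Buffer or medium: cells held in DMEM / Benchmarks: control and blank well means / Evaluation: percent signal gain over controls, blank-subtracted / Measured by: luciferase luminescence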
PKD1 kinase inh: inhibitors of human PKD1 kinase, biochemical, fluorescence polarization; 200,000 compounds, 0.056% hits; inhibition, % (test concentration not listed); PKD1 kinase fluorescence polarization assay; Serine/threonine-protein kinase D1 (Homo sapiens), Q15139; in the data active means inhibition above about 50%
Arbovirus anti: antivirals against arbovirus infection, primary screen, cell-based, full library, 10K replicate subset; arbovirus infection cell-based antiviral screen; inhibition, % at 10 µM; 200,000 compounds, 0.37% hits; AID 1251, 2008; in the data active means inhibition above about 30%
ROMK primary: ROMK potassium channel modulators, primary screen, cell-based, thallium flux, MLSMR library; B-score at 10 µM; 130,000 compounds, 2% hits; ATP-sensitive inward rectifier potassium channel 1 (Homo sapiens), P48048; Tet-inducible ROMK, thallium flux fluorescence; actives lie on both sides; AID 1918, 2009;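 active means signal ratio slope over the read window, or its plate-corrected B-score, at least 3 SD from the plate mean, either direction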;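 further: B-score of the F/F0 ratio slope over 7 to 12 s after thallium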
m-calpain inh: inhibitors of pig calpain II, primary screen, biochemical, fluorogenic peptide substrate, 1536-well. 220,000 compounds, 0.37% hits. purified calpain II, 30 min. inhibition, % at 16 µM;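 active means inhibition above about 50%, limit read from the data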
KCC2 mod: KCC2 cotransporter modulators, thallium flux, primary screen, cell-based, HEK293 KCC2, FluoZin-2 fluorescence, MLSMR; KCC2 cells, thallium flux FluoZin-2 fluorescence; B-score of Tl+ flux slope (higher = more flux/activation; lower = inhibition) at 10 µM; 190,000 compounds, 2.2% hits;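 active means thallium flux slope and its plate-corrected score both differing from the plate sample mean at a set confidence after two filtering rounds, in either direction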;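 further: slope of fluorescence scaled to starting intensity during 10 to 20 s after thallium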
ROMK hit retest: ROMK channel modulator hit retest, confirmation, cell-based, thallium flux, duplicate, resupplied hits | shares compounds with ROMK primary | fluorescence ratio; stronger effect = lower value | normalized thallium flux (F/F0 slope) at 10 µM | 3,000 compounds, 54% hits;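 active means Flux at 10 µM at least 3 SD below or above vehicle control mean in one or both replicates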
* marks the source's active call; other numbers are inactive results; i = inactive; u = inconclusive; x = no result shown. An excerpt weighted towards active compounds, which were near 3.7% of everything screened.

SMILES	Mdm2 ligase inh	PKD1 kinase inh	Arbovirus anti	ROMK primary	m-calpain inh	KCC2 mod	ROMK hit retest
CCC(c1nnnn1C(C)(C)CC)N(CCN1CCOCC1)Cc1cc2cc(C)ccc2[nH]c1=O (stereo unspecified)	-16	-1	22	-4.8*	-44	0.27	u
CCOc1cc(Br)c(/C=C2/C(=O)N(C)C(=S)N2CC(=O)OC)cc1OC	-11	6	-19	-2.6*	-129	-0.019	0.075
CC(C)(C)C1CCC(=NNC(=O)CN(c2ccccc2)S(C)(=O)=O)CC1 (stereo unspecified)	1	5	6	x	-6	0.93	x
O=C(c1ccc2c(c1)N(Cc1ccccc1)C(=O)c1ccccc1S2)N1CCCC1	-17	16	8	x	-24	-2	0.061*
CCn1c(SCC(=O)Nc2ccccc2N2CCCCC2)nc2c1c(=O)n(C)c(=O)n2C	-8	-8	9	x	4	-0.2	0.074
O=c1c2ccccc2c(C=NCc2ccccn2)c(O)n1-c1ccccc1	1	9	-16	x	-21	-0.41	0.088
C=CCNC(=S)Nc1ccc(N(C)C)cc1	-3	x	x	x	-14	0.85	x
COc1ccc(/C=N/NC(=O)CN2CCCc3ccccc32)c(OC)c1	x	x	x	x	-13	-0.25	x
Cc1ccc(-n2c(C)c([N+](=O)[O-])c3ccc(O)c(CN(C)C)c32)cc1	-38	8	12	-5.3*	19	x	0.049*
COc1ccc(S(=O)(=O)c2cnc3ccc(OC)cc3c2N2CCC3(CC2)OCCO3)cc1	-13	2	-12	x	2	-0.82	0.05*
CCOC(=O)N1CCN(C(=O)c2ccc3c(c2)ncn3C2CCCC2)CC1	-6	5	-3	x	27	-0.4	x
CC1=C(C(=O)OCC2CCCO2)C(c2coc3ccc(Cl)cc3c2=O)C2=C(CCCC2=O)N1 (stereo unspecified)	-38	9	3	-2.7*	0	0.14	0.073
O=c1c(Cc2ccccc2)c(O)c2cccc3c4c(n1c23)CCCC4	-5	x	x	3.8*	-76	-2.4	u
O=S1(=O)CCC(N=Cc2cc(Br)ccc2O)C1 (stereo unspecified)	2	-13	4	1.6	32	-0.49	0.1*
CCCCn1c(=N)n(CC(O)COc2ccccc2)c2ccccc21 (stereo unspecified)	-19	1	-18	-3.7*	19	0.03	u
CCOC(=O)C1=C(N)OC2=C(C(=O)CC(C)(C)C2)C1c1cc(CSc2nnnn2C)cs1 (stereo unspecified)	-27	-1	-4	-4.1*	27	-0.41	u
S=C(c1ccc(N2CCCC2)c(Br)c1)N1CCCCC1	12	-5	0	0.15	28	0.0032	x
COc1ccc(CNC(=O)[C@H](C)NC(=O)C2CCN(S(=O)(=O)c3ccc(C)cc3)CC2)cc1	6	-17	-3	0.67	4	x	0.075
COc1ccc(Cl)cc1S(=O)(=O)N1CCN(c2ccc(F)cc2)CC1	-5	-8	7	x	-6	-0.25	x
Cc1nn(Cc2ccccc2)c(C)c1NC(=O)CCCn1nc([N+](=O)[O-])cc1C	4	-8	-7	1.2	-19	0.26	x
COC(=O)c1sccc1-c1ccc(/C=N/OC(=O)c2cccs2)o1	2	x	x	x	-243	-0.073	x
Cc1c(-c2ccccc2)oc2c(C(=O)N3CCN(c4ccc([N+](=O)[O-])cc4)CC3)cccc2c1=O	-14	2	15	x	-40	-0.49	x
O=C(O)CCc1ccc(-c2ccc(F)cc2)n1CC1CCCO1 (stereo unspecified)	-2	-4	7	x	-285	0.6	x
Cc1ccc(S(=O)(=O)Nc2ccc(NC(=O)CN3CCCCC3)cc2)cc1	-1	-6	-12	0.39	-1	-0.011	x
Cn1c(=O)c2c(SCC(=O)N3CCCc4ccccc43)nc(CC(C)(C)C)nc2n(C)c1=O	-13	2	-36	x	15	x	x
SMILES	Mdm2 ligase inh	PKD1 kinase inh	Arbovirus anti	ROMK primary	m-calpain inh	KCC2 mod	ROMK hit retest
CCCC(c1nnnn1C(C)(C)CC)N(CCCO)Cc1cc2cc(C)cc(C)c2[nH]c1=O (stereo unspecified)	-16	6	-11	-3.7*	-8	x	0.055*
CCOC(=O)c1sc2nc(COC(=O)c3c(F)cccc3F)[nH]c(=O)c2c1C	-10	-5	6	-2.4*	-86	1.1	0.09
CC(=NC(C)C)C1=C(O)C(C)OC1=O (stereo unspecified)	-1	-10	-1	0.26	16	0.69	x
COCCN(CCOC)C(=S)Nc1cc(S(=O)(=O)N(C)C)ccc1C	-3	-6	0	4.3*	-4	-0.046	0.082
Cn1c(=O)c2c(nc(Cl)n2CC(=O)N2CCCCC2)n(C)c1=O	1	-7	-1	1.3	-14	0.61	x
Cc1ccc(S(=O)(=O)Nc2cc(NC(=O)CN3CCOCC3)ccc2Cl)cc1	-16	-8	10	x	14	0.052	0.088
CC(NC(=O)CSCc1ccccc1Br)c1ccccc1 (stereo unspecified)	14	-10	-4	x	18	-1.4	x
N#Cc1cc(C(=O)c2cc(F)ccc2O)cn(-c2nccs2)c1=O	5	-1	-16	-5*	-13	i	0.03*
COc1ccc2c(C#N)c3ccccn3c2c1	-25	0	-9	-3.1*	-472	-1.7	0.045*
O=C(c1ccc(F)cc1)N1CCC(c2ccccc2)C1 (stereo unspecified)	-15	x	x	x	-24	-0.46	x
CCOC(=O)NC(=O)/C(C#N)=N\Nc1ccc(Cl)cc1	-13	0	17	-0.81	-17	0.88	x
COc1ccc(C=C2c3ccccc3C(=O)c3ccccc32)c(OC)c1	3	x	x	2.8*	1	-1.1	0.093
CC(C)c1ccc(NC(=O)C(=O)C2C(=O)Nc3ccccc32)cc1 (stereo unspecified)	-21	3	12	0.25	-13	x	x
Cc1ccc(C)c(Nc2ccc(C(=O)NCCc3ccccc3)cn2)c1	-14	1	-4	2.7*	39	-1.7	0.082
Cc1noc(C)c1COC(=O)c1cc(C)n(-c2ccccc2)c1C	-5	-10	-4	x	33	0.72	0.088
C/C(N)=C(/C#N)C(=O)CSc1nc2cc(Cl)ccc2c(=O)n1Cc1ccco1	-1	-9	3	-0.38	-65	x	x
Cc1nc2cc(NCc3nc4ccccc4n3Cc3ccccc3)ccc2n1C	-9	-5	2	-5.2*	-19	x	0.061*
Cc1c(Cl)cccc1NC(=O)CSCC(N)=O	2	1	10	x	-2	0.92	x

Screening data deposited in PubChem by several laboratories.
